Data from the RNAGym collection of RNA variant scans (doi:10.1126/science.aae0568).
Fewer inactive variants are shown than the library holds.

B1: tRNA (parent)
chain: GUUCCGUUGGCGUAAUGGUAACGCGUCUCCCUCCUAAGGAGAAGACUGCGGGUUCGAGUCCCGUACGGAACG

Variants of: B1
Assay: yeast fitness relative to wild type (ratio to wild type); higher = fitter; tRNA-Arg(CCU), competitive growth, 37 C, YPD
Procedure, shortened: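 Genotype frequency changes were the basis for Darwinian fitness relative to wild type. The frequencies came from 100-nucleotide paired-end sequencing of gene amplicons from the start population and each end population of pooled yeast strains with tRNA-Arg(CCU) gene variants at the native locus. Competition ran in YPD at 37°C for 24 hours in six replicates, genotypes needed ≥ 100 starting reads, and estimates < 0.5 were set to 0.5.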

Row | Variant | yeast fitness
1 | G10C C30G A43U G68U | ≤ 0.5
2 | C11A A21U A43U G58C C60A C66U | 0.563
3 | G10C U53A C66U | ≤ 0.5
4 | G10C G12A U28C C61G C66U | ≤ 0.5
5 | C11A C22G C33U C34A G41A A65G | 0.527
6 | C11A A43U C46U U47G G58A | ≤ 0.5
7 | G10C U35G C62G | 0.52
8 | G10C U35A A37U A43G | ≤ 0.5
9 | G10C U19G | 0.552
10 | G10C U19A | 0.612
11 | C11A C22G U53C C66U | ≤ 0.5
12 | G10C U32C A42C | ≤ 0.5
13 | C11A A43G C61U | ≤ 0.5
14 | G10C U26A C31U | 0.578
15 | C11A A42G U53G | ≤ 0.5
16 | C11A A14G U19G A43C U53A C66U | 0.601
17 | G10C C49A C62U | ≤ 0.5
18 | G10U C66U | 0.794
19 | G10C G67U | 0.689
20 | G10C C29G A70C | ≤ 0.5
21 | G10C G12A U16A C30U | ≤ 0.5
22 | C11A A21U U54G | ≤ 0.5
23 | C11A A43U G48C C60G | ≤ 0.5
24 | C11A A43U C46U U47G | 0.565

Row | Variant | yeast fitness
25 | C11A A37U C49G C60G C62G | ≤ 0.5
26 | C11A A42U G44C U54A C62U A65G | ≤ 0.5
27 | G10C G23A G52C C62U | 0.55
28 | G10C C27U C66G | ≤ 0.5
29 | G10C C29U A69C | ≤ 0.5
30 | G10C U19C A65G A70C | ≤ 0.5
31 | C11A A21C U26G A69C | ≤ 0.5
32 | G10C C31G U32C A36U A57U C60G | ≤ 0.5
33 | C11A A43U C46U U47G A70U | ≤ 0.5
34 | C11A A15G C31A C60A | ≤ 0.5
35 | G10C G18C A45C G56C A70C | ≤ 0.5
36 | G10C C33G A40U | 0.579
37 | G10C C33G A57G | ≤ 0.5
38 | C11A A15C A57G C61U | ≤ 0.5
39 | C11A A69C | 0.671
40 | C11A A20G C62A | 0.605
41 | G10C C34A A40G | 0.631
42 | C11A A14U C24U C34G U35A A36C C61A | ≤ 0.5
43 | G10C G63A G68C | ≤ 0.5
44 | G10U U16A G25A C49U G50C | ≤ 0.5
45 | C11A A21C G51C U59G | ≤ 0.5
46 | C11A A36C G56C | 0.614
47 | G10C C66U | 0.577
48 | C11A A37U U54C | 0.678

Row | Variant | yeast fitness
49 | G10C C30U G51A G63A | ≤ 0.5
50 | G10C U13C U32G | ≤ 0.5
51 | G10C U16C A20G | ≤ 0.5
52 | C11A A15G C49U C66U | ≤ 0.5
53 | G10C C34G A42U A70C | ≤ 0.5
54 | G10C C49U A69C | 0.575
55 | C11A A20U U28A C60G | 0.521
56 | G10C G23C C33G C46A C66A | ≤ 0.5
57 | G10C C46G | 0.708
58 | C11A A36G | 0.646
59 | C11A A36U | 0.559
60 | G10C U26C C55U | 0.507
61 | G10C C60U | ≤ 0.5
62 | G10C C60A | 0.583
63 | C11A A37U G67A | ≤ 0.5
64 | G10C C33A A45C C55U | ≤ 0.5
65 | G10C C34U A40C | 0.667
66 | C11A A21C C31A G58A | ≤ 0.5
67 | G10C U28G C33G C49U | ≤ 0.5
68 | G10C U32C A42C G68C | ≤ 0.5
69 | G10C C30U C31A | ≤ 0.5
70 | G10C C31G A45U G68C | ≤ 0.5
71 | G10C C34G U54C G67U | ≤ 0.5
72 | C11A A14G C24U G41C C55G | 0.581

Row | Variant | yeast fitness
73 | G10C U26A C49U C55G C60G | ≤ 0.5
74 | C11A A14U A21C C46U U53C A65G | 0.575
75 | G10C U19A C24U | 0.531
76 | G10C G12C C49U G56C | ≤ 0.5
77 | C11A A15U A20C C34G A65C | ≤ 0.5
78 | G10C G48A U54A | ≤ 0.5
79 | G10C G12C G39A G50A A69U | ≤ 0.5
80 | G10C U26A A43G C60U C62U A70C | ≤ 0.5
81 | G10U G17A C24A C61G | ≤ 0.5
82 | G10C U35G C66U | ≤ 0.5
83 | G10C G12A C33G U47G | ≤ 0.5
84 | G10C C33G U64C | ≤ 0.5
85 | C11A A21U A43U | ≤ 0.5
86 | G10C G12A A15G A36U C46U | ≤ 0.5
87 | G10C C27U G38A C46G | 0.57
88 | G10C C31A | 0.577
89 | C11A A14U U59C C62U | ≤ 0.5
90 | G10C C33G C46G C62G | ≤ 0.5
91 | G10C G48A | 0.851
92 | C11A A21U C27A U35G | ≤ 0.5
93 | G10C G41A G50C | ≤ 0.5
94 | G10C C29A G68C | ≤ 0.5
95 | G10C G23A A45C U54C | 0.58
96 | C11A A15G G58C | 0.505

Row | Variant | yeast fitness
97 | G10C G41C | 0.634
98 | C11A A21U | 0.606
99 | C11A A21C | 0.557
100 | G10C G12C G39A C61U | ≤ 0.5
101 | C11A A21C C31A C55G | ≤ 0.5
102 | G10C C34G U59A | ≤ 0.5
103 | G10C C31G A65U | ≤ 0.5
104 | G10C U13A C31A C55U | ≤ 0.5
105 | G10C U13A A14G A20G C22A C24G U32G | ≤ 0.5
106 | G10C U26A C61G A70C | ≤ 0.5
107 | G10C G12C C46A | ≤ 0.5
108 | C11A A43G | 0.621
109 | G10C C49G A65G | 0.55
110 | G10C C31U A57C C62A | ≤ 0.5
111 | C11A A15C C24G G58A | ≤ 0.5
112 | G10C C29U C46A | ≤ 0.5
113 | G10C U26A G38A A40U | ≤ 0.5
114 | C11A A20U U32C G68C | ≤ 0.5
115 | C11A A20C C24U C55G | 0.617
116 | C11A A42C A65U C66U | 0.623
117 | C11A A20G C62A G67A | ≤ 0.5
118 | G10C U32A C61G A70U | ≤ 0.5
119 | G10C C30G U59G C66A | ≤ 0.5
120 | G10C C29G A42U G58A G63A G67A | ≤ 0.5

Row | Variant | yeast fitness
121 | C11A A20U C30G A45C G48A | ≤ 0.5
122 | G10U A20C A57G | 0.511
123 | G10U U32A G38C U64C | ≤ 0.5
124 | G10C C33G A36C | ≤ 0.5
125 | G10C C29U C31U U54G A65U G67A | ≤ 0.5
126 | G10C C34G A40G | ≤ 0.5
127 | C11A A40G U53C | 0.619
128 | C11A A15G C61U A65U | ≤ 0.5
129 | C11A A14U C30U C33A A36U A57G A69G | ≤ 0.5
130 | G10C C34G U54C A70U | ≤ 0.5
131 | C11A A21G C34U A37G G58A | ≤ 0.5
132 | G10C U32A A36G | ≤ 0.5
133 | G10C G41A C66U | ≤ 0.5
134 | G10C C33A U35C G67C | 0.675
135 | G10C U35G A69C | ≤ 0.5
136 | G10C C31A A65C A69C | ≤ 0.5
137 | G10C G44A A70C | ≤ 0.5
138 | G10C U32A A43C C49A | ≤ 0.5
139 | C11A A45C C55U | 0.517
140 | G10C G23C G48A G52A U53C C61A | 0.52
141 | G10C G68C | 0.697
142 | C11A A36G A43C | 0.58
143 | G10U G17A C29G C55G C60U | ≤ 0.5
144 | G10C U28G C33G C49U A69U | ≤ 0.5

Row | Variant | yeast fitness
145 | G10C U13C G18C C27U C33G C55U U64A G68C A70U | 0.593
146 | G10C U47A A57C | ≤ 0.5
147 | G10C C55A A65C G68A | ≤ 0.5
148 | G10C C29U A43G U53G G63A | 0.527
149 | G10C C55A C61U A65C G68A | ≤ 0.5
150 | G10C U28G G39A C49A C55U | ≤ 0.5
151 | G10C C29A A37G U64C | ≤ 0.5
152 | G10C G12C G17U G39A C61U A69C | ≤ 0.5
153 | G10C C29U | 0.589
154 | C11A A36U C61U A65U | ≤ 0.5
155 | G10C C27U A65C | 0.552
156 | C11A A14G C31G C34G | ≤ 0.5
157 | G10U G17A C24A C62U C66U | ≤ 0.5
158 | G10C U26A | 0.71
159 | G10U A20C C34A U53A U54G | ≤ 0.5
160 | C11A A20U C33U C34U G48A C66U | 0.557
161 | G10C U16A C30U A57G | 0.646
162 | G10C G44C C55G A69U | 0.59
163 | G10C U13A A21U U26C C31U A43U G58A G63C A70C | ≤ 0.5
164 | G10C C29G G39A | ≤ 0.5
165 | C11A A21G C34U A37G G52C A57U A69U | ≤ 0.5
166 | C11A A20U C61U | 0.558
167 | C11A A14U A42G C62A C66U | ≤ 0.5
